This is a sample that favours compounds with a hit; in the whole collection about 7.2% have one here.
HEK293 NFkB inh = inhibitors of PMA/ionomycin-induced NF-kB reporter, primary screen, antigen receptor NF-kB inhibitor project, cell-based, HEK-293 luciferase reporter, luminescence; hit rate 0.21% among 62,000; inhibition, % at 3 µM; HEK-293 NF-kB luciferase reporter;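 active = inhibition above the mean of all tested compounds plus 3 SD, cut at about 40% in these data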;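 also: 0% = stimulated DMSO wells and 100% = 10 µM reference inhibitor 5653914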
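System – HEK-293 cells with stable firefly luciferase reporter driven by four HIV NF-kB elements · Doses – one dose, 3 µM · Schedule – 1 h compound pre-incubation, 16 h PMA/ionomycin at 37 °C · Technique – luminescence from luciferase substrate reagent · Measure – percent inhibition normalized per plate to DMSO and reference-inhibitor controls · Replicates – tested once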
hDAT+cocaine = changed hDAT dopamine uptake under cocaine IC80, either direction, primary screen, cocaine antagonist project, cell-based, LLC-PK1 hDAT, [14C]-dopamine uptake, MLSMR. Sodium-dependent dopamine transporter (Homo sapiens), Q01959. LLC-PK1 hDAT cells, [14C]-dopamine uptake with cocaine IC80; actives deviate in either direction. B-score at 10 µM. hit rate 1.3% among 110,000;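 active = Z score or B-score, a plate-position-corrected score, falls beyond the plate's 99.7% confidence bounds, in either direction; inactive = both scores lie inside the 99.7% bounds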;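 also: scored against the spread of the other compound wells on the same plate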
Target sequence (Q01959 whole entry, looked up): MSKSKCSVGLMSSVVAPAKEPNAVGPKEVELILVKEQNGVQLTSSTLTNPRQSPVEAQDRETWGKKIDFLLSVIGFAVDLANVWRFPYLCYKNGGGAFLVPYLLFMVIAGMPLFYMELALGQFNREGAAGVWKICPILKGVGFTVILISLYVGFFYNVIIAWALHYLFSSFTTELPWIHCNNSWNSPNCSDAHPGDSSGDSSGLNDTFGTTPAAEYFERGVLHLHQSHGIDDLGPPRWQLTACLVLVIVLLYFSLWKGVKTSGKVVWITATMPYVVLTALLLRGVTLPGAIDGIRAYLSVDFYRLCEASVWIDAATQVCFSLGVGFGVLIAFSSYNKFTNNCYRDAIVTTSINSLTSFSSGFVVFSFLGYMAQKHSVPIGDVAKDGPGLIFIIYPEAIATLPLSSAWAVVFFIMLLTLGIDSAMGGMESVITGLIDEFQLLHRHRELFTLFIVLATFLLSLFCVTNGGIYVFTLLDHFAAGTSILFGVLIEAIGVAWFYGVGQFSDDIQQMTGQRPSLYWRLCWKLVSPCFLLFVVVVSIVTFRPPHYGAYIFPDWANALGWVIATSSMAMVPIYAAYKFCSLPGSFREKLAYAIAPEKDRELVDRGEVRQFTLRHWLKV
D1 allo mod = D1 CRE-luciferase signal change, two-sided – cell-based, HEK293 D1, dopamine EC30, D1 allosteric modulator project, primary screen | D(1A) dopamine receptor (Homo sapiens), P21728 | dopamine EC30 potentiation; actives deviate in either direction | B-score at 10 µM | hit rate 5.9% among 58,000 | AID 641, 2007;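 active = luminescence count or its row- and column-corrected plate score outside the 99.7% band of the plate's sample wells, on either side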
BAP1 inh = inhibitors of BAP1 deubiquitinase, primary screen, biochemical, Ub-AMC fluorescence, kinetic | Ubiquitin carboxyl-terminal hydrolase BAP1 (Homo sapiens), Q92560 | recombinant BAP1, Ub-AMC hydrolysis fluorescence kinetic; hits give low values | calls only at 20 µM | hit rate 0.48% among 72,000 | AID 436, 2006;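 active = activity remaining at or below 50% of control, provided the compound also passes the data quality filters; inactive = the rest, including low values that fail the filters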;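 also: 100% = DMSO wells rate and 0% = substrate alone blank rate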
M1 agonist = M1 muscarinic receptor agonists, primary screen, CHO-M1 cells, Fluo-4 calcium, agonist mode; Muscarinic acetylcholine receptor M1; Fluo-4 calcium fluorescence; hits give high values; B-score at 10 µM; hit rate 3% among 64,000;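 active = fluorescence rise, raw or as B-score row- and column-corrected plate score, outside the 99.7% band of its plate's samples, either direction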
M1 antag = antagonists of rat M1 muscarinic receptor; B-score at 10 µM; CHO-M1 cells, Fluo-4 calcium, ACh EC80 antagonist mode; hits give low values; hit rate 3.4% among 64,000;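 active = calcium fluorescence response, raw or row-and-column corrected B-score, differing from the plate sample mean either way at a set confidence level, mostly lower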
* = called active by the depositor.

COc1ccccc1N1CCN(S(=O)(=O)c2ccc3c4c(cccc24)C(=O)N3)CC1 was read as HEK293 NFkB inh 18.5, hDAT+cocaine 0.0967, BAP1 inh inactive, M1 agonist 0.437 and M1 antag 0.659.
Screening O=C(NCC(c1cccnc1)N1CCN(c2ccc(F)cc2)CC1)c1ccc(F)cc1 (stereo not given) returned HEK293 NFkB inh 20.2, hDAT+cocaine 3.15*, D1 allo mod -1.89, BAP1 inh inactive, M1 agonist 1.11 and M1 antag -0.17.
For O=C(c1cnn2c(C(F)(F)F)cc(-c3ccco3)nc12)N1CCCc2ccccc21 the results were HEK293 NFkB inh 11.9, hDAT+cocaine 1.95*, D1 allo mod 0.234, BAP1 inh inactive, M1 agonist -0.908 and M1 antag 0.364.
Cc1ccc(N2C(=O)c3cccc(Cl)c3C2=O)cc1 was read as BAP1 inh inactive.
For Cc1ccc(C)c(Cn2cnc3c(cnn3C(C)(C)C)c2=O)c1 the results were HEK293 NFkB inh 24.5, hDAT+cocaine -0.028, D1 allo mod -2.58* and BAP1 inh inactive.
Screening Brc1ccc(-c2nn3c(-c4ccccn4)nnc3s2)o1 returned HEK293 NFkB inh 7.7, hDAT+cocaine 1.71, D1 allo mod 1.54, BAP1 inh inactive, M1 agonist 0.635 and M1 antag -0.685.
`CNc1nc(OCC(F)(F)F)nc(N2CCOCC2)n1` gave hDAT+cocaine -0.525.
`C=COc1ccc(NC(=O)c2ccccc2C(=O)O)cc1` gave BAP1 inh inactive.
Screening CCOC(=O)C1CCN(Cc2c(F)cccc2Cl)CC1 returned HEK293 NFkB inh 11.2, hDAT+cocaine 1.18, D1 allo mod 0.245, BAP1 inh inactive, M1 agonist -0.749 and M1 antag 0.128.
Nc1ccc(S(=O)(=O)N2CCCc3ccccc32)cc1 was read as HEK293 NFkB inh 8.1, hDAT+cocaine 2.27*, D1 allo mod -0.357, BAP1 inh inactive, M1 agonist -0.864 and M1 antag 0.41.
For Cc1ccc(-c2csc3nnc(SCC(=O)NCc4ccc5c(c4)OCO5)n23)cc1 the results were HEK293 NFkB inh 12.0, hDAT+cocaine 0.00737, D1 allo mod 19.3*, BAP1 inh inactive, M1 agonist 8.71* and M1 antag -0.251.
O=C(Nc1ccc(Cl)cc1)N1CCC(c2nc(-c3cccs3)no2)CC1 was read as HEK293 NFkB inh 23.6, hDAT+cocaine -0.703, D1 allo mod -0.915, BAP1 inh inactive, M1 agonist -2.47* and M1 antag 0.00768.
For COc1ccc(CN(Cc2nc3ccccc3c(=O)[nH]2)C(=O)C(C)(C)C)cc1 the results were HEK293 NFkB inh 9.4, hDAT+cocaine 0.131, D1 allo mod -4.9*, BAP1 inh inactive, M1 agonist -0.773 and M1 antag 0.821.
`Nc1nnc(Cc2ccc(Cl)cc2)s1` gave HEK293 NFkB inh 13.6, hDAT+cocaine 0.564, D1 allo mod 0.0995, BAP1 inh inactive, M1 agonist 0.0121 and M1 antag 0.145.
For CCOC(=O)N1CCN(C(=O)CCCn2c(=O)[nH]c3ccccc3c2=O)CC1 the results were HEK293 NFkB inh 12.0, hDAT+cocaine 1.8, D1 allo mod -0.882, BAP1 inh inactive, M1 agonist -1.12 and M1 antag 0.0254.
O=[n+]1c2c(n([O-])c3cc(Cl)ccc31)CCCC2 was read as hDAT+cocaine 0.967*.
Cc1nc2cc(N3CCN(C)CC3)c(NC(=O)Cc3ccccc3)cc2c(=O)n1Cc1ccccc1 was read as HEK293 NFkB inh 20.8, hDAT+cocaine 0.284, D1 allo mod -2.41*, BAP1 inh inactive, M1 agonist 0.0385 and M1 antag 0.181.
Screening CCN(CC)c1ccc2cc(-c3nc4ccccc4[nH]3)c(=O)oc2c1 returned HEK293 NFkB inh 3.4, hDAT+cocaine 0.348, D1 allo mod -3.57*, BAP1 inh inactive, M1 agonist 419* and M1 antag -21.5*.
For O=C(CN(C(=O)CCC(=O)Nc1nccs1)c1ccc(F)cc1)NCc1ccco1 the results were HEK293 NFkB inh 5.5, hDAT+cocaine -2.78*, D1 allo mod 0.302, BAP1 inh inactive, M1 agonist -0.32 and M1 antag 0.0698.
O=C(NC12CC3CC(CC(C3)C1)C2)c1ccc(S(=O)(=O)N2CCOCC2)cc1 was read as HEK293 NFkB inh 7.4, hDAT+cocaine 2.52*, D1 allo mod 0.236, M1 agonist -1.23 and M1 antag 0.0504.
`CC(C)Cc1cc(C(=O)Nc2c(F)cc(F)cc2Br)no1` gave HEK293 NFkB inh 21.9, hDAT+cocaine 6.5*, D1 allo mod -0.15, BAP1 inh inactive, M1 agonist -0.533 and M1 antag -0.177.
`CCOC(=O)c1c(C)nc2sc(C(=O)Nc3ccc(C(C)=O)cc3)c(N)c2c1-c1ccc(OC)cc1` gave hDAT+cocaine 3.6*.
Screening O=C(NCCc1ccccc1)NC1CCCCC1 returned HEK293 NFkB inh -33.5, hDAT+cocaine 0.284, D1 allo mod -2.46*, BAP1 inh inactive, M1 agonist -0.274 and M1 antag 0.158.
`Cc1ccc(-c2csc(NC(CO)c3nc4ccccc4n3CCOCCO)n2)cc1` (stereo not given) gave hDAT+cocaine 2.75*.
`Cc1ccc(NC(=O)c2nccnc2C(=O)O)cc1C` gave hDAT+cocaine -0.728.
`COc1ccc(C(=O)c2sc3nc(N)c(C#N)c(-c4ccc(OC)cc4)c3c2N)cc1` gave BAP1 inh inactive.
O=C(OCC(=O)N1CCN(C(=O)c2ccco2)CC1)c1cc(-c2ccco2)nc2ccccc12 was read as hDAT+cocaine 0.543.
`COc1cccc(C(=O)Nc2nnc(-c3ccncc3)s2)c1` gave BAP1 inh inactive.
`CC(C(=O)O)N1C(=O)C2C3CCC(C3)C2C1=O` (stereo not given) gave BAP1 inh inactive.
CCCCOc1ccc2c(=O)c(-c3ccccc3OC)coc2c1 was read as BAP1 inh inactive.
CCOC(=O)c1c(C2COc3ccccc3O2)csc1NC(=O)c1ccc(OC)cc1 (stereo not given) was read as BAP1 inh inactive.

Screening data as filed in PubChem.
